Source: publication PMC5731780 (Structure (London, England : 1993), 2017)
Several values for one entry are separate records, joined by “and”; a condition that tells them apart may be missing. Identical values can stand only once.

How the values were obtained:
Ub [1] = molecular target: T1, Ub (Homo sapiens, UniProt P0CG48); test: NMR titration of 15N-labeled Ub; format: binding
K48-Ub2 [2] = molecular target: T2, K48-Ub2 (Homo sapiens, UniProt P0CG48); test: SANS of K48-Ub2 with ubiB; format: binding; conditions: equimolar ubiB
Ub^R42E = Ub^R42E (Homo sapiens, UniProt P0CG48, R42E); test: NMR titration of 15N-labeled Ub^R42E; format: binding; conditions: read-out: Dissociation constant, Ub^R42E (NMR titration); Table 2
Outline: (§1)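 Ub point mutants were made by PCR mutagenesis of human wild-type Ub in pET3a, with DpnI digestion and sequence verification. Increasing amounts of unlabeled ubistatin were titrated into 15N-labeled protein in 20 mM phosphate pH 6.8, 0.02% NaN3, 5% D2O, at 23°. Signal shifts and attenuations were tracked in 1H-15N HSQC or SOFAST-HMQC spectra, and spectral perturbations were quantified at each titration step.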

OTUB1 = test: Gel-based assay of K48-Ub2 disassembly by OTUB1; format: biochemical; conditions: stoichiometric ubiB
yeast 26S proteasome = test: Gel-based assay of DUB activity of 26S proteasome; format: biochemical
Ub^R42E,R72E [3] = molecular target: T3, Ub^R42E,R72E (Homo sapiens, UniProt P0CG48, R42E/R72E); test: NMR titration of 15N-labeled Ub^R42E,R72E; format: binding
Outline: as §1

CFTR ubiquitination = test: In vitro CFTR ubiquitination assay; format: biochemical, yeast
Ub [4] = molecular target: T1, Ub; test: NMR competition assay against ubiquilin-1 UBA domain for Ub; format: binding; conditions: up to 3-fold molar excess
Ub^R74A [5] = molecular target: T4, Ub^R74A (Homo sapiens, UniProt P0CG48, R74A); test: 15N T1 relaxation of Ub^R74A with ubistatin; format: binding; conditions: mean (SD)
Outline: (§2)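 Human Ub and its point mutants were expressed from pET3a and made by PCR mutagenesis. Samples were in 20 mM phosphate buffer (pH 6.8) with 0.02% (w/v) NaN3 and 5% D2O. 15N T1 was measured at 23° on 600 and 800 MHz spectrometers with cryoprobes, using standard pulse sequences.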

Ub^R42E,R72E [6] = molecular target: T3, Ub^R42E,R72E; test: 15N T1 relaxation of Ub^R42E,R72E with ubistatin; format: binding; conditions: mean (SD)
Outline: as §2

K63-Ub2 = test: ubiB fluorescence anisotropy titration with K63-Ub2; format: binding, human; conditions: read-out: Kd, K63-Ub2 (fluorescence anisotropy)
Outline: (§3)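 Fluorescence anisotropy was measured at 21°C in PBS pH 7.4. ubiB was held at 1 μM for Ub2 titrations and 10 μM for Ub, while Ub or Ub2 was varied. Readings were taken in T-configuration, excitation 386 nm, emission 485 nm. Anisotropy change was fitted to a single-site binding model for Kd.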

Ub [7] = molecular target: T1, Ub; test: ubiB fluorescence anisotropy titration with Ub; format: binding; conditions: read-out: Kd, Ub (fluorescence anisotropy)
Outline: as §3

K48-Ub2 [8] = molecular target: T2, K48-Ub2; test: 15N T1 relaxation of K48-Ub2 with ubistatin; format: binding; conditions: mean (SD)
Outline: (§4)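 15N T1 longitudinal relaxation measured with standard pulse sequences at 23°, 600 and 800 MHz with cryoprobes. 15N-labeled human Ub or K48-linked Ub2 was free or mixed with ubistatin in 20 mM phosphate buffer pH 6.8 with 0.02% (w/v) NaN3 and 5% D2O. Values are means with standard deviations averaged over residues in structured regions.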

Ub^72 [9] = molecular target: T5, Ub^72 (Homo sapiens, UniProt P0CG48); test: 15N T1 relaxation of Ub^72 with ubistatin; format: binding; conditions: mean (SD)
Outline: as §2

K48-Ub2 [10] = molecular target: T2, K48-Ub2; test: NMR competition assay against ubiquilin-1 UBA domain for K48-Ub2; format: binding
HeLa cells = test: Perturbation of the Ub landscape in cells; format: cell-based, human
K11-Ub2 = K11-Ub2 (Homo sapiens, UniProt P0CG48); test: ubiB fluorescence anisotropy titration with K11-Ub2; format: binding; conditions: read-out: Kd, K11-Ub2 (fluorescence anisotropy)
Outline: as §3

K48-Ub2 [11] = molecular target: T2, K48-Ub2; test: ubiB fluorescence anisotropy titration with K48-Ub2; format: binding; conditions: read-out: Kd, K48-Ub2 (fluorescence anisotropy)
Outline: as §3

Cezanne (OTUD7B) = test: Gel-based assay of K11-Ub2 disassembly by Cezanne; format: biochemical; conditions: stoichiometric ubiB
AMSH = test: Gel-based assay of K63-Ub2 disassembly by AMSH; format: biochemical; conditions: stoichiometric ubiB
Ub^72 [12] = molecular target: T5, Ub^72; test: NMR titration of 15N-labeled Ub^72; format: binding
Outline: (§5)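 Unlabeled ubistatin was added in increasing amounts to 15N-labeled Ub variant in 20 mM phosphate (pH 6.8), 0.02% NaN3, 5% D2O at 23°. Binding was followed in 1H-15N HSQC or SOFAST-HMQC spectra. Signal shifts were quantified as CSPs and fitted against bound fraction to give Kd.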

HeLa and RCC4 cells = test: ubiB internalization in live cells by fluorescence microscopy; format: cell-based, human; conditions: 10 μM ubiB, 6 hrs
Outline: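 HeLa and RCC4 cells were grown in DMEM/10% FBS on glass-bottom dishes, exposed to 10 μM ubiB for 6 hrs, and washed three times in PBS. Plasma membrane was stained with Texas Red wheat germ agglutinin (1:500, 15 min). Live cells were imaged by confocal Z-stacks (63× oil), with 405 nm excitation for ubiB and 555 nm for the membrane probe.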

Ub [13] = molecular target: T1, Ub; test: SANS of Ub with ubiB; format: binding; conditions: equimolar ubiB
Ub^R74E [14] = molecular target: T6, Ub^R74E (Homo sapiens, UniProt P0CG48, R74E); test: NMR titration of 15N-labeled Ub^R74E; format: binding
Outline: as §5

[15] = tested on: Rpn11 in purified proteasome; test: Proteasome/Rpn11 inhibition assay; format: biochemical, human
Outline: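 Human erythrocyte proteasome was used with Ub4pep substrate: His6, four head-to-tail Ub repeats and a 30-mer peptide whose cysteine carried Oregon Green 488. Compounds were screened at 10 μM. IC50 came from 0–100 μM series in quadruplicate.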

Ubp6 = test: Gel-based assay of K48-Ub2 disassembly by Ubp6; format: biochemical, yeast
Ub^R74A [16] = molecular target: T4, Ub^R74A; test: NMR titration of 15N-labeled Ub^R74A; format: binding
Outline: as §5

Ub [17] = molecular target: T1, Ub; test: 15N T1 relaxation of Ub with ubistatin; format: binding; conditions: mean (SD) over residues in structured regions
Outline: as §4

Ub^R74E [18] = molecular target: T6, Ub^R74E; test: 15N T1 relaxation of Ub^R74E with ubistatin; format: binding; conditions: mean (SD)
Outline: as §2

O=S(=O)(O)c1ccc2c(ccc3nn(-c4ccc(/C=C/c5ccc(-n6nc7ccc8cc(S(=O)(=O)O)ccc8c7n6)cc5S(=O)(=O)O)c(S(=O)(=O)O)c4)nc32)c1 [ubiB, Ubistatin B]
Kd (Ub [1]; read-out: Dissociation constant, Ub (NMR titration), Table 2): 11.3 µM
direct binding to 15N Ub by CSPs (Ub [1]; starting Ub 1 mM): produced CSPs in and around Ub's hydrophobic patch
Radius of gyration (Rg) of K48-Ub2 + ubiB (K48-Ub2 [2]): 20.1 (0.1) Å
Kd (Ub^R42E): 396 µM
disassembly of K48-Ub2 by OTUB1 (OTUB1): prevented
disassembly of K11-Ub6+ by 26S proteasome (yeast 26S proteasome; 20 hr time course): only trace amounts of cleavage intermediates appeared
processing of Ubch5b-Ubn by 26S proteasome (yeast 26S proteasome; K11, K48, K63 linkage-specific antibodies): preserved all three linkage types
binding to Ub^R42E,R72E (Ub^R42E,R72E [3]): only negligible CSPs
Kd (Ub^R42E,R72E [3]; read-out: Dissociation constant, Ub^R42E,R72E (NMR titration), Table 2): > 1000 µM
concentration required for complete inhibition of ubiquitination (CFTR ubiquitination): ≥ 100 µM
CFTR protein modified (ubiquitinated), DMSO control = 100% (CFTR ubiquitination; 100 μM compound, 26°C, 60 min): 18±2%
inhibition of ubiquitination (CFTR ubiquitination; at 1 μM ubiB): 5-10%
IC50 (CFTR ubiquitination; read-out: IC50, CFTR ubiquitination, titration of ubiB): ~10 µM and 10 µM
competition with UBA for binding to Ub (Ub [4]): outcompetes UBA for binding to Ub
15N T1 of Ub^R74A in the presence of ubistatin (Ub^R74A [5]): 544 (26) ms
15N T1 of Ub^R42E,R72E in the presence of ubistatin (Ub^R42E,R72E [6]): 493 (27) ms
Kd (K63-Ub2): 4.88 ± 0.22 µM
Kd (Ub [7]): 14 ± 1.6 µM
15N T1 of K48-Ub2 in the presence of ubistatin (K48-Ub2 [8]): 942 (66) ms
15N T1 of Ub^72 in the presence of ubistatin (Ub^72 [9]): 482 (28) ms
competition with UBA for binding to K48-Ub2 (K48-Ub2 [10]): outcompeted UBA for binding to K48-Ub2
Ub conjugates below 70 kDa (HeLa cells; 2 μM ubiB, 8 hrs): greatly diminished
Ub conjugates, RIPA lysis, Western blot (HeLa cells; 6 hrs ubiB treatment): increases the amount of Ub conjugates
Kd (K11-Ub2): 1.83 ± 0.05 µM
Kd (K48-Ub2 [11]): 0.264 ± 0.023 µM
disassembly of K11-Ub2 by Cezanne (OTUD7B) (Cezanne (OTUD7B)): prevented
disassembly of K63-Ub2 by AMSH (AMSH): prevented
decrease in binding affinity, Ub^72 vs Ub (Ub^72 [12]): 6 fold
Kd (Ub^72 [12]; read-out: Dissociation constant, Ub^72 (NMR titration), Table 2): 73.1 µM
toxicity judged by cell morphology (HeLa and RCC4 cells): not toxic
cell internalization (HeLa and RCC4 cells; no chemical permeabilization): distinct ubiB fluorescence at and within the boundaries of the fluorescently labeled plasma membrane
Radius of gyration (Rg) of Ub + ubiB (Ub [13]): 17.4 (0.1) Å
weakening of ubiB binding, Ub^R74E vs Ub (Ub^R74E [14]): 6 fold
Kd (Ub^R74E [14]; read-out: Dissociation constant, Ub^R74E (NMR titration), Table 2): 67.6 µM
inhibition of deubiquitination ([15]; at 1 μM ubiB): ~50%
IC50 ([15]; read-out: IC50, DUB activity of Rpn11 in purified proteasome, deubiquitination): 1.1 µM and 1 µM
effect on disassembly of K48-Ub2 by Ubp6 (Ubp6): concentration-dependent effect
weakening of ubiB binding, Ub^R74A vs Ub (Ub^R74A [16]): 3.5 fold
Kd (Ub^R74A [16]; read-out: Dissociation constant, Ub^R74A (NMR titration), Table 2): 40.3 µM
15N T1 of Ub in the presence of ubistatin (Ub [17]): 660 ± 25 ms
15N T1 of Ub^R74E in the presence of ubistatin (Ub^R74E [18]): 556 (28) ms

O=S(=O)(O)c1cccc2cccc(Nc3ccccc3)c12 [ANS, 8-anilinonaphthalene-1-sulfonic acid, reference compound]
CSPs in Ub upon titration (Ub [1]): < 0.1 ppm
